ChEMBL document CHEMBL2146441, “2,6-Disubstituted imidazo[2,1-b][1,3,4]thiadiazoles: search for anticancer agents” (2012)

Assays:
Format in all cases: functional
COLO = assay: Cytotoxicity against human COLO […] cells assessed as cell growth at 10^-5 M after 48 hrs by SRB assay; details: read-out: Activity
In short: (§1)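 NCI-60 screen: lines kept in RPMI 1640 with 5% FBS, seeded at 5000–40,000 cells/well by doubling time, preincubated 24 h at 37 °C in 5% CO2. Time-zero plates TCA-fixed at drug addition. DMSO stocks diluted in medium, 48 h exposure. Fixation in cold TCA (final 10% adherent, 16% suspension), 0.4% SRB stain, solubilised in 10 mM Tris base, A515. Percent growth computed against control and time-zero.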

SF-268 = assay: Cytotoxicity against human SF268 cells assessed as cell growth at 10^-5 M after 48 hrs by SRB assay; details: SF-268, 48 h, read-out: Activity
786-0 = assay: Cytotoxicity against human 786-0 cells assessed as cell growth at 10^-5 M after 48 hrs by SRB assay; details: 786-0, 48 h, read-out: Activity; in short: as §1
SNB-75 = assay: Growth inhibition of human SNB75 cells after 48 hrs by SRB assay; details: SNB-75, 48 h
In short: (§2)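 Adherent NCI-60 lines grown in RPMI 1640 with 5% FBS, seeded at 5000–40,000 cells/well, and preincubated 24 h at 37 °C, 5% CO2. Compound, stocked in DMSO, given either once at 10^-5 M or at five 10-fold dilutions for 48 h. Cells fixed with cold TCA (final 10%), stained with 0.4% SRB, and read at 515 nm. GI50 taken as 50% reduction in net protein increase versus time-zero and control plates.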

OVCAR-8 [1] = assay: Growth inhibition of human OVCAR8 cells after 48 hrs by SRB assay; details: OVCAR-8, 48 h; for CC50: read-out: LC50 (the source's name); in short: as §2
MDA-MB-435 = assay: Cytotoxicity against human MDA-MB-435 cells assessed as cell growth at 10^-7 M after 48 hrs by SRB assay; details: MDA-MB-435, 48 h, read-out: Activity
NCI-H226 = assay: Cytotoxicity against human NCI-H226 cells assessed as cell growth at 10^-4 M after 48 hrs by SRB assay; details: NCI-H226, 48 h, read-out: Activity
SK-MEL-2 = assay: Cytotoxicity against human SK-MEL-2 cells assessed as cell growth at 10^-4 M after 48 hrs by SRB assay; details: SK-MEL-2, 48 h, read-out: Activity
SK-MEL-28 = assay: Cytotoxicity against human SK-MEL-28 cells assessed as cell growth at 10^-4 M after 48 hrs by SRB assay; details: SK-MEL-28, 48 h, read-out: Activity
OVCAR-8 [2] = assay: Cytotoxicity against human OVCAR8 cells assessed as cell growth at 10^-4 M after 48 hrs by SRB assay; details: OVCAR-8, 48 h, read-out: Activity
MDA-MB-468 = assay: Cytotoxicity against human MDA-MB-468 cells assessed as cell growth at 10^-4 M after 48 hrs by SRB assay; details: MDA-MB-468, 48 h, read-out: Activity
OVCAR-3 = assay: Cytotoxicity against human OVCAR3 cells assessed as cell growth at 10^-7 M after 48 hrs by SRB assay; details: OVCAR-3, 48 h, read-out: Activity
NCI-H522 = assay: Cytotoxicity against human NCI-H522 cells assessed as cell growth at 10^-8 M after 48 hrs by SRB assay; details: NCI-H522, 48 h, read-out: Activity
OVCAR-4 = assay: Cytotoxicity against human OVCAR4 cells assessed as cell growth at 10^-8 M after 48 hrs by SRB assay; details: OVCAR-4, 48 h, read-out: Activity
TK-10 = assay: Cytotoxicity against human TK10 cells assessed as cell growth at 10^-8 M after 48 hrs by SRB assay; details: TK-10, 48 h, read-out: Activity
SW-620 = assay: Cytotoxicity against human SW620 cells assessed as cell growth at 10^-6 M after 48 hrs by SRB assay; details: SW-620, 48 h, read-out: Activity
OVCAR-5 = assay: Cytotoxicity against human OVCAR5 cells assessed as cell growth at 10^-6 M after 48 hrs by SRB assay; details: OVCAR-5, 48 h, read-out: Activity
MOLT-4 = assay: Growth inhibition of human MOLT4 cells after 48 hrs by SRB assay; details: MOLT-4, 48 h
In short: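 Leukemia suspension lines grown in RPMI 1640 with 5% FBS, seeded at 5000–40,000 cells/well, and preincubated 24 h at 37 °C, 5% CO2. Compound, stocked in DMSO, given either once at 10^-5 M or at five 10-fold dilutions for 48 h. Settled cells fixed with 80% TCA (final 16%), stained with SRB, and read at 515 nm. GI50 calculated against time-zero and control growth.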

SR [3] = assay: Growth inhibition of human SR cells after 48 hrs by SRB assay
HOP-92 [4] = assay: Growth inhibition of human HOP92 cells after 48 hrs by SRB assay; details: HOP-92, 48 h; for CC50: read-out: LC50 (the source's name); in short: as §2
NCI-H460 = assay: Growth inhibition of human NCI-H460 cells after 48 hrs by SRB assay; details: NCI-H460, 48 h; for CC50: read-out: LC50 (the source's name); in short: as §2
SF-539 = assay: Growth inhibition of human SF539 cells after 48 hrs by SRB assay; details: SF-539, 48 h; in short: as §2
MDA-MB-231 = assay: Cytotoxicity against human MDA-MB-231 cells assessed as cell growth at 10^-6 M after 48 hrs by SRB assay; details: MDA-MB-231, 48 h, read-out: Activity
CCRF-CEM = assay: Cytotoxicity against human CCRF-CEM cells assessed as cell growth at 10^-5 M after 48 hrs by SRB assay; details: read-out: Activity; in short: as §1
SR [5] = assay: Cytotoxicity against human SR cells assessed as cell growth at 10^-5 M after 48 hrs by SRB assay; details: read-out: Activity
A549 = assay: Cytotoxicity against human A549 cells assessed as cell growth at 10^-5 M after 48 hrs by SRB assay; details: A549, 48 h, read-out: Activity; in short: as §1
HOP-92 [6] = assay: Cytotoxicity against human HOP92 cells assessed as cell growth at 10^-5 M after 48 hrs by SRB assay; details: HOP-92, 48 h, read-out: Activity
In short: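 NCI-60 five-dose screen. Cells were grown in RPMI 1640 with 5% FBS and seeded at 5000–40,000 cells/well according to doubling time. They were pre-incubated 24 h at 37 °C in 5% CO₂, and time-zero (Tz) plates were TCA-fixed at drug addition. Five 10-fold dilutions of DMSO stock were applied for 48 h. Read-out was SRB staining, 515 nm absorbance, with percent growth calculated versus Tz and untreated control.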

COc1ccc(-c2nn3cc(-c4ccc(O)cc4O)nc3s2)cc1
growth at 10 µM (COLO): 35% | growth at 10 µM (SF-268): 14% | growth at 10 µM (786-0): -78% | GI50 (SNB-75): 0.331 µM | TGI (SNB-75): 2.17 µM | GI50 (OVCAR-8 [1]): 2.63 µM | TGI (OVCAR-8 [1]): > 100 µM | CC50 (OVCAR-8 [1]): > 100 µM | growth at 0.1 µM (MDA-MB-435): 91% | growth at 100 µM (NCI-H226): -19% | growth at 100 µM (SK-MEL-2): -48% | growth at 100 µM (SK-MEL-28): -26% | growth at 100 µM (OVCAR-8 [2]): -8% | growth at 100 µM (MDA-MB-468): -27% | growth at 0.1 µM (OVCAR-3): 98% | growth at 0.01 µM (NCI-H522): 89% | growth at 0.01 µM (OVCAR-4): 95% | growth at 0.01 µM (TK-10): 92% | growth at 1 µM (SW-620): 86% | growth at 1 µM (OVCAR-5): 84% | GI50 (MOLT-4): 3.04 µM | LC50 (MOLT-4): > 100 µM | TGI (MOLT-4): 29.8 µM | GI50 (SR [3]): 2.17 µM | LC50 (SR [3]): > 100 µM | TGI (SR [3]): 14 µM | GI50 (HOP-92 [4]): 0.231 µM | TGI (HOP-92 [4]): 2.68 µM | CC50 (HOP-92 [4]): > 100 µM | GI50 (NCI-H460): 2.02 µM | CC50 (NCI-H460): > 100 µM | GI50 (SF-539): 1.83 µM | TGI (SF-539): 3.47 µM | growth at 1 µM (MDA-MB-231): 66% | growth at 10 µM (CCRF-CEM): 40% | growth at 10 µM (SR [5]): 6% | growth at 10 µM (A549): 2% | growth at 10 µM (HOP-92 [6]): -33%

COc1ccc(-c2nn3cc(-c4cccc(N)c4)nc3s2)cc1
growth at 10 µM (COLO): 42% | growth at 10 µM (SF-268): 26% | growth at 10 µM (786-0): 23% | GI50 (SNB-75): 1.07 µM | TGI (SNB-75): 4.87 µM | CC50 (SNB-75; read-out: LC50 (the source's name)): > 100 µM | GI50 (OVCAR-8 [1]): 4.97 µM | TGI (OVCAR-8 [1]): 23 µM | CC50 (OVCAR-8 [1]): 89.9 µM | growth at 0.1 µM (MDA-MB-435): 88% | growth at 100 µM (NCI-H226): -61% | growth at 100 µM (SK-MEL-2): 38% | growth at 100 µM (SK-MEL-28): -39% | growth at 100 µM (OVCAR-8 [2]): -54% | growth at 100 µM (MDA-MB-468): -16% | growth at 0.1 µM (OVCAR-3): 98% | growth at 0.01 µM (NCI-H522): 82% | growth at 0.01 µM (OVCAR-4): 92% | growth at 0.01 µM (TK-10): 125% | growth at 1 µM (SW-620): 86% | growth at 1 µM (OVCAR-5): 90% | GI50 (MOLT-4): 3 µM | LC50 (MOLT-4): > 100 µM | TGI (MOLT-4): > 100 µM | GI50 (SR [3]): 3.27 µM | LC50 (SR [3]): > 100 µM | TGI (SR [3]): > 100 µM | GI50 (HOP-92 [4]): 0.114 µM | TGI (HOP-92 [4]): 0.989 µM | CC50 (HOP-92 [4]): 87.2 µM | GI50 (NCI-H460): 3.36 µM | TGI (NCI-H460): 28.9 µM | CC50 (NCI-H460): > 100 µM | GI50 (SF-539): 2.51 µM | LC50 (SF-539): 48 µM | TGI (SF-539): 7.83 µM | growth at 1 µM (MDA-MB-231): 61% | growth at 10 µM (CCRF-CEM): 10% | growth at 10 µM (SR [5]): 26% | growth at 10 µM (A549): 36% | growth at 10 µM (HOP-92 [6]): -25%
